For data set [1], the target named is T1, Estrogen receptor (Homo sapiens, UniProt P03372).
T1 sequence (P03372 whole entry): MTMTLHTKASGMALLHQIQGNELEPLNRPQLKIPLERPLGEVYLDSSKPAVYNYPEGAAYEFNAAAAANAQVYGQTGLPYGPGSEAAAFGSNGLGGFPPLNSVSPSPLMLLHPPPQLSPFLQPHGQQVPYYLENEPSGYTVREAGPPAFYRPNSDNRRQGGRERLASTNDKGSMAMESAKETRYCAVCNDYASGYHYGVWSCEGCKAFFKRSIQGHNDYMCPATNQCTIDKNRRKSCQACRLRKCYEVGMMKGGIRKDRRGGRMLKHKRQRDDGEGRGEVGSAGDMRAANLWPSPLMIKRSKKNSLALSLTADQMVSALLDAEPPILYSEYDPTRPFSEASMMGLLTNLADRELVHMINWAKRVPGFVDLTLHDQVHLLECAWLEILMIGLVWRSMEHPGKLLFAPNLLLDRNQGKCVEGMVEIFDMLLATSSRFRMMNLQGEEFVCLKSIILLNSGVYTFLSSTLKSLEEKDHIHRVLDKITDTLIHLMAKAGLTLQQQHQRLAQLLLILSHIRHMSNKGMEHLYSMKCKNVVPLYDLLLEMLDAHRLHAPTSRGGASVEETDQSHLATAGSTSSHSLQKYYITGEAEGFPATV
Kind of data set: Estrogenic activity at ERalpha in human Ishikawa cells assessed as stimulation of alkaline phosphatase activity after 4 days by microplate scanning spectrophotometry. It is filed as cell-based.

In data set [2] the target is T1, Estrogen receptor. Kind of data set: Antiestrogenic activity at ERalpha in human Ishikawa cells assessed as alkaline phosphatase activity after 4 days by microplate scanning spectrophotometry. The format is cell-based.
Data set [3] has as its target T1, Estrogen receptor. Kind of data set: Activation of ERalpha-mediated ERE activity in human T47D/PKC cells coexpressing PKCalpha after 18 hrs by luciferase reporter gene assay. It is filed as cell-based. (In general: Reporter assays use an easily measured gene product as a stand-in for the process of interest.)
For data set [4], the target named is T1, Estrogen receptor. Kind of data set: Activation of ERalpha-mediated ERE activity in human T47D/neo cells after 18 hrs by luciferase reporter gene assay. It is filed as cell-based.
Data set [5] deals with MCF7. Kind of data set: Drug uptake in human MCF7 cells assessed as drug localization to nucleus at 100 nM after 24 hrs by confocal fluorescent microscopy. It is filed as ADME, cell-based. Particulars: mcf7, 24 h, 0.1 µM; call rule not given here. An outline of the steps:
(§1)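 MCF-7 cells were grown 48 h at 37 °C, 5% CO2 in phenol-free medium with 10% stripped FBS, then exposed to rhodamine conjugates (100 nM) for 24 h. Rinsed twice with PBS, nuclei stained with Hoechst (0.2 µg/mL). Laser-scanning confocal imaging with rhodamine Ex/Em 544/576 nm, nuclear marker 345/420 nm, plus DIC and overlay. Several images of different cells and planes.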

In data set [6] the test system is MCF7. Kind of data set: Drug uptake in human MCF7 cells assessed as drug localization to cytoplasm at 100 nM after 24 hrs by confocal fluorescent microscopy. It is filed as ADME, cell-based. Particulars: mcf7, 24 h, 0.1 µM. An outline of the steps: as §1

For the compound `CC#C[C@]1(O)CC[C@H]2[C@@H]3CCc4cc(O)ccc4[C@H]3CC[C@@]21C` [ESTROGEN], the EC50 in data set [1] (read-out: EC50) was found to be 0.028 nM.
On to `C[C@]12CC[C@@H]3c4ccc(O)cc4CC[C@H]3[C@@H]1CC[C@@]2(O)c1cn(C[C@H]2O[C@@H]3O[C@H]4[C@H](O)[C@@H](O)[C@@H](O[C@H]5[C@H](O)[C@@H](O)[C@@H](O[C@H]6[C@H](O)[C@@H](O)[C@@H](O[C@H]7[C@H](O)[C@@H](O)[C@@H](O[C@H]8[C@H](O)[C@@H](O)[C@@H](O[C@H]9[C@H](O)[C@@H](O)[C@@H](O[C@H]2[C@H](O)[C@H]3O)O[C@@H]9CO)O[C@@H]8CO)O[C@@H]7CO)O[C@@H]6CO)O[C@@H]5CO)O[C@@H]4CO)nn1`, for which the IC50 entry in data set [2] is recorded as “Not Active”. Further, in data set [1] (read-out: EC50), the EC50 turned out to be 4000 nM.
As for `C[C@]12CC[C@@H]3c4ccc(O)cc4CC[C@H]3[C@@H]1CC[C@@]2(O)C#Cc1ccc(N)cc1`, in data set [2], the IC50 entry is “Not Active”. Besides, the EC50 in data set [1] (read-out: EC50) turned out to be 10 nM.
As for `[N-]=[N+]=NC[C@H]1O[C@@H]2O[C@H]3[C@H](O)[C@@H](O)[C@@H](O[C@H]4[C@H](O)[C@@H](O)[C@@H](O[C@H]5[C@H](O)[C@@H](O)[C@@H](O[C@H]6[C@H](O)[C@@H](O)[C@@H](O[C@H]7[C@H](O)[C@@H](O)[C@@H](O[C@H]8[C@H](O)[C@@H](O)[C@@H](O[C@H]1[C@H](O)[C@H]2O)O[C@@H]8CN=[N+]=[N-])O[C@@H]7CN=[N+]=[N-])O[C@@H]6CN=[N+]=[N-])O[C@@H]5C/N=[NH+]\[NH-])O[C@@H]4CN=[N+]=[N-])O[C@@H]3CN=[N+]=[N-]`, in data set [2], the IC50 entry is “Not Active”. Moreover, in data set [1] (ishikawa), the EC50 result is listed as “Not Active”.
`C[C@]12CC[C@@H]3c4ccc(O)cc4CC[C@H]3[C@@H]1CC[C@@]2(O)c1cn(CC[C@H]2O[C@@H]3O[C@H]4[C@H](O)[C@@H](O)[C@@H](O[C@H]5[C@H](O)[C@@H](O)[C@@H](O[C@H]6[C@H](O)[C@@H](O)[C@@H](O[C@H]7[C@H](O)[C@@H](O)[C@@H](O[C@H]8[C@H](O)[C@@H](O)[C@@H](O[C@H]9[C@H](O)[C@@H](O)[C@@H](O[C@H]2[C@H](O)[C@H]3O)O[C@@H]9Cn2cc([C@]3(O)CC[C@H]9[C@@H]%10CCc%11cc(O)ccc%11[C@H]%10CC[C@@]93C)nn2)O[C@@H]8Cn2cc([C@]3(O)CC[C@H]8[C@@H]9CCc%10cc(O)ccc%10[C@H]9CC[C@@]83C)nn2)O[C@@H]7Cn2cc([C@]3(O)CC[C@H]7[C@@H]8CCc9cc(O)ccc9[C@H]8CC[C@@]73C)nn2)O[C@@H]6Cn2cc([C@]3(O)CC[C@H]6[C@@H]7CCc8cc(O)ccc8[C@H]7CC[C@@]63C)nn2)O[C@@H]5Cn2cc([C@]3(O)CC[C@H]5[C@@H]6CCc7cc(O)ccc7[C@H]6CC[C@@]53C)nn2)O[C@@H]4Cn2cc([C@]3(O)CC[C@H]4[C@@H]5CCc6cc(O)ccc6[C@H]5CC[C@@]43C)nn2)nn1`: the EC50 was 2 nM in data set [3], > 100 nM in data set [4] and 200 nM in data set [1] (read-out: EC50). Besides, the IC50 result in data set [2] was “Not Active”. For the same compound, the Drug uptake entry in data set [5] is reported as “Not Active”; in data set [6], “Active”.
Consider `C[C@]12CC[C@@H]3c4ccc(O)cc4CC[C@H]3[C@@H]1CC[C@@]2(O)C#Cc1ccc(CO)cc1`, for which, in data set [2], the IC50 entry is listed as “Not Active”. Besides, the EC50 in data set [1] (read-out: EC50) is 27 nM.
The matching figures for `C[C@]12CC[C@@H]3c4ccc(O)cc4CC[C@H]3[C@@H]1CC[C@@]2(O)C#Cc1ccc(CNC[C@H]2O[C@@H]3O[C@H]4[C@H](O)[C@@H](O)[C@@H](O[C@H]5[C@H](O)[C@@H](O)[C@@H](O[C@H]6[C@H](O)[C@@H](O)[C@@H](O[C@H]7[C@H](O)[C@@H](O)[C@@H](O[C@H]8[C@H](O)[C@@H](O)[C@@H](O[C@H]9[C@H](O)[C@@H](O)[C@@H](O[C@H]2[C@H](O)[C@H]3O)O[C@@H]9CO)O[C@@H]8CO)O[C@@H]7CO)O[C@@H]6CO)O[C@@H]5CO)O[C@@H]4CO)cc1`: “Not Active” and 4000 nM.
Consider `NC[C@H]1O[C@@H]2O[C@H]3[C@H](O)[C@@H](O)[C@@H](O[C@H]4[C@H](O)[C@@H](O)[C@@H](O[C@H]5[C@H](O)[C@@H](O)[C@@H](O[C@H]6[C@H](O)[C@@H](O)[C@@H](O[C@H]7[C@H](O)[C@@H](O)[C@@H](O[C@H]8[C@H](O)[C@@H](O)[C@@H](O[C@H]1[C@H](O)[C@H]2O)O[C@@H]8CN)O[C@@H]7CN)O[C@@H]6CN)O[C@@H]5CN)O[C@@H]4CN)O[C@@H]3CN`, for which the IC50 result in data set [2] is recorded as “Not Active”. Besides, the EC50 entry in data set [1] (ishikawa) is listed as “Not Active”.
For `Cn1cc([C@]2(O)CC[C@H]3[C@@H]4CCc5cc(O)ccc5[C@H]4CC[C@@]32C)nn1`, the IC50 entry in data set [2] is “Not Active”.
Regarding `C[C@]12CC[C@@H]3c4ccc(O)cc4CC[C@H]3[C@@H]1CC[C@@]2(O)C#Cc1ccc(CNC[C@H]2O[C@@H]3O[C@H]4[C@H](O)[C@@H](O)[C@@H](O[C@H]5[C@H](O)[C@@H](O)[C@@H](O[C@H]6[C@H](O)[C@@H](O)[C@@H](O[C@H]7[C@H](O)[C@@H](O)[C@@H](O[C@H]8[C@H](O)[C@@H](O)[C@@H](O[C@H]9[C@H](O)[C@@H](O)[C@@H](O[C@H]2[C@H](O)[C@H]3O)O[C@@H]9CNCc2ccc(C#C[C@]3(O)CC[C@H]9[C@@H]%10CCc%11cc(O)ccc%11[C@H]%10CC[C@@]93C)cc2)O[C@@H]8CNCc2ccc(C#C[C@]3(O)CC[C@H]8[C@@H]9CCc%10cc(O)ccc%10[C@H]9CC[C@@]83C)cc2)O[C@@H]7CNCc2ccc(C#C[C@]3(O)CC[C@H]7[C@@H]8CCc9cc(O)ccc9[C@H]8CC[C@@]73C)cc2)O[C@@H]6CNCc2ccc(C#C[C@]3(O)CC[C@H]6[C@@H]7CCc8cc(O)ccc8[C@H]7CC[C@@]63C)cc2)O[C@@H]5CNCc2ccc(C#C[C@]3(O)CC[C@H]5[C@@H]6CCc7cc(O)ccc7[C@H]6CC[C@@]53C)cc2)O[C@@H]4CNCc2ccc(C#C[C@]3(O)CC[C@H]4[C@@H]5CCc6cc(O)ccc6[C@H]5CC[C@@]43C)cc2)cc1`, the IC50 entry in data set [2] was “Not Active”. The EC50 in data set [1] (read-out: EC50) came to 300 nM.

As a reminder, the EC50 is the concentration giving half of the maximal effect.
